# Compound activity from PubChem.
# Compounds with a hit are over-represented: about 1.9% of the library has one in this group of screens.
# NTR1 ag: activates human neurotensin receptor 1. activation, % at 20 µM. 330,000 tested, 0.17% active. NTR1-U2OS beta-arrestin-GFP spot imaging, agonist mode;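 active = activation at or above 40% of the spot to cytoplasm intensity ratio, with at least 20 cells analyzed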;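 note: 0% = DMSO without peptide and 100% = 100 nM NTR1 peptide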
# MC4R barr agon: human MC4R agonism via beta-arrestin | P32245 | U2OS MC4R beta-arrestin complementation, luminescence; percent of melanotan II response, DMSO zero | activation, % at 8.9 µM | 360,000 tested, 0.98% active | AID 540308;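 active = activation above a per-plate cutoff, the mean activation of sample wells on that plate plus 3 SD, cut at about 8% in these data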
# Target sequence (P32245 whole entry, looked up): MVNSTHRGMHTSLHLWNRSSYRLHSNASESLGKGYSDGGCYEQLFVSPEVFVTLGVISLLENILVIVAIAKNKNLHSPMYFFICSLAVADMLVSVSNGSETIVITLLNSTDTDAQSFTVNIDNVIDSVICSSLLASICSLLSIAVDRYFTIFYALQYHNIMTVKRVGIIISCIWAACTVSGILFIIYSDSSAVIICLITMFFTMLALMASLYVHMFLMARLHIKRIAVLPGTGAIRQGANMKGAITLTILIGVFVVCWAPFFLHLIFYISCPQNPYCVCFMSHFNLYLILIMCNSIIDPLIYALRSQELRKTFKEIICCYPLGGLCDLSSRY
# TLR9-MyD88 inh: inhibitors of human TLR9-MyD88 binding. inhibition, % at 4.98 µM. Q9NR96+Q99836. CHO BLA complementation TLR9-MyD88, CCF4 FRET ratio. 340,000 tested, 0.21% active;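 active = inhibition above the mean over all tested compounds plus 3 SD, cut at about 21% in these data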;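 note: 0% = DMSO only wells and 100% = clavulanate BLA inhibitor control wells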
# NOD2 RIPK2 PPI: NOD2-RIPK2 protein interaction inhibition; O43353; CHO BLA complementation NOD2-RIPK2, CCF4 ratio; inhibition, % at 4.98 µM; 360,000 tested, 0.38% active; in the data active = inhibition above about 21%;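 note: 0% = vehicle only and 100% = reference blocker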
# MC4R antag cAMP: human MC4R antagonism in cAMP assay. P32245. MC4R-expressing cells, MTII-stimulated cAMP, LANCE TR-FRET. inhibition, % at 6.5 µM. 360,000 tested, 0.48% active;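 active = inhibition above its plate's cutoff, the mean of tested wells on that plate plus 3 SD, cut at about 29% in these data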;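 note: 0% = Melanotan II alone and 100% = Melanotan II plus saturating MCL0020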
#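 System: U2OS cells stably expressing human melanocortin 4 receptor (MC4R). Reagent: Melanotan II challenge after compound preincubation. Doses: 6.5 µM. Times: 30-min compound, 1-h challenge, 1-h detection, room temperature. Measured by: TR-FRET with Eu-cAMP and labeled anti-cAMP, 671 nm. Replicates: singlicate.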
# TLR4-MyD88 BLA: TLR4-MyD88 interaction inhibition in cells. HeLa CL3-4 TLR4/MyD88 BLA complementation, FRET ratio. inhibition, % at 8.4 µM. 200,000 tested, 0.18% active. AID 861; in the data active = inhibition above about 25%;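 note: 0% = vehicle and 100% = reference inhibitor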
# U2OS cAMP counter: U2OS forskolin cAMP inhibition counter-screen | 1,600 tested, 26% active | shares compounds with MC4R antag cAMP | parental U2OS, LANCE TR-FRET | inhibition, % at 6.5 µM | AID 602193;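 active = mean inhibition over triplicates above the low-control well mean plus 3 SD, set per campaign, cut at about 13% in these data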;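 note: signal is single emission at 671 nm which falls as cellular cAMP rises; 0% = forskolin-stimulated wells and 100% = buffer without forskolin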
# MC4R antag conf: human MC4R cAMP antagonism confirmation; shares compounds with MC4R antag cAMP; MC4R-expressing cells, MTII-stimulated cAMP, TR-FRET; inhibition, % at 6.5 µM; 1,600 tested, 27% active; AID 602195; in the data active = inhibition above about 29%;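 note: 0% = agonist stimulated wells alone and 100% = agonist stimulated wells plus saturating reference antagonist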
# Active calls of the source: *; x = no result given.
SMILES,NTR1 ag,MC4R barr agon,TLR9-MyD88 inh,NOD2 RIPK2 PPI,MC4R antag cAMP,TLR4-MyD88 BLA,U2OS cAMP counter,MC4R antag conf
CC1=C(C(=O)N(C)C)CC(CC(=O)NC2CCCCC2)C(=O)N1CCC1=CCCCC1 (stereo not drawn),x,-1.2,2.1,-0.7,2.4,x,x,x
CC(=O)Nc1cccc(NC(=O)CSc2ncc(C(=O)Nc3ccccc3)c(=O)n2C)c1,3.6,-3.8,4.9,1.8,29.6*,x,-0.3,20.2
Cc1ccc(S(=O)(=O)NCC(=O)OCc2nnc(-c3ccccc3)o2)cc1C,1.7,-2.8,-0.6,-1.2,29.0*,9.5,20.2*,40.9*
C=CCN(C(=O)CCc1ccccc1OC)c1nc(-c2ccc(S(C)(=O)=O)cc2)cs1,2.0,0.6,-2.5,-56.7,31.1*,x,-0.4,-3.4
CCN(c1ccccc1)S(=O)(=O)c1cc(C(=O)OC2CCOC2=O)ccc1C (stereo not drawn),26.4,-2.9,-0.1,15.7,39.9*,x,23.5*,37.1*
COc1cc(OC)cc(C(=O)NC(C(=O)Nc2ccc(N3CCOCC3)cc2)C(C)C)c1 (stereo not drawn),-1.0,-1.2,-13.2,-9.8,5.8,x,x,x
Cc1cccc(OCC(=O)N(C)c2c(N)n(Cc3ccccc3)c(=O)[nH]c2=O)c1C,-2.4,2.0,-4.4,-2.7,13.5,x,x,x
CCOC(=O)N1CCC(N2CCCC(CO)(Cc3cccc(Cl)c3)C2)CC1 (stereo not drawn),-1.2,3.6,-5.2,-4.1,33.5*,2.9,-2.6,-14.6
Cc1cccc(NC(=O)c2ccc(NC(C)c3ccccc3)c([N+](=O)[O-])c2)n1 (stereo not drawn),3.2,-0.6,-1.8,-8.3,6.3,1.6,x,x
COC(=O)c1ccc(=O)n(CC(=O)c2ccc(Cl)cc2)c1,-0.3,-2.1,1.0,-7.7,2.3,-7.5,x,x
COC(=O)c1ccc2c(=O)n(Cc3ccco3)c(SCC(=O)Nc3ccccc3Cl)nc2c1,7.7,0.2,-8.1,-8.1,29.0*,-8.3,-3.1,-4.9
COc1ccc(C(=O)Nc2ccc(NC(=O)C3CCCCC3)nc2)cc1,0.1,-0.6,8.7,2.7,8.4,x,x,x
O=C(Nc1ccc(Cl)cn1)C1CCCN(c2ncnc3c2nc2n3CCCCC2)C1 (stereo not drawn),5.9,-0.6,-6.6,-7.8,30.4*,x,-1.9,7.3
Cc1c(C(=O)OCC(=O)Nc2ccc(S(N)(=O)=O)cc2)oc2c1ccc1ccccc12,-0.4,2.5,13.8,-1.0,35.2*,-6.2,2.5,-5.3
Cc1ccc(CN(C)C(=O)COC(=O)CSc2ccc(C(N)=O)cc2[N+](=O)[O-])cc1,3.9,-4.5,0.1,-5.9,38.3*,x,14.3*,35.0*
Oc1cccc(C(O)CNCc2ccc(-c3ccccc3)cc2)c1 (stereo not drawn),3.4,-0.9,-8.8,1.3,-4.6,0.3,x,x
CCOC(=O)c1cnc2ccccc2c1Nc1cccc(C(=O)O)c1,0.9,0.2,-14.0,-6.8,38.8*,2.5,13.4*,19.5
COc1ccc(NC(=O)C(c2ccncc2)n2c(=O)c(-c3ccccc3)nc3ccccc32)cc1 (stereo not drawn),x,x,x,-2.0,x,x,x,x
CCN(c1ccc(OCC(=O)OCC(=O)c2c(N)n(C)c(=O)n(C)c2=O)cc1)S(=O)(=O)c1ccccc1,5.0,-1.6,-5.3,-12.6,41.9*,-8.2,9.4,18.9
C[C@H]1CN([C@@H](C)CO)C(=O)CCCn2nncc2CO[C@@H]1CN(C)Cc1ccncc1,x,-0.7,-13.9,1.5,1.4,x,x,x
Cc1cc(C)nc(NS(=O)(=O)c2ccc(NC(=O)C3COc4ccccc4O3)cc2)n1 (stereo not drawn),1.5,-1.0,x,-8.7,29.2*,12.2,2.0,2.9
Cc1cccc(CNc2ncc(-c3cccc([N+](=O)[O-])c3)n2C)c1,2.9,-1.2,-3.4,-7.0,32.7*,-1.4,2.3,-1.1
Cc1ccc2c(CC(=O)OCc3cc(=O)n4c(n3)sc3ccccc34)coc2c1,0.5,-0.4,3.2,2.5,11.2,-0.5,x,x
O=C1CN(C(=O)Cn2ncc(Cl)c(Cl)c2=O)c2ccccc2N1,x,2.1,8.3,15.6,44.5*,21.8,20.1*,30.3*
CN1CCN(C(=O)c2cc(S(=O)(=O)Nc3ccccc3F)c(Cl)cc2Cl)CC1,-0.6,2.5,4.5,2.7,34.8*,x,1.0,3.1
SMILES,NTR1 ag,MC4R barr agon,TLR9-MyD88 inh,NOD2 RIPK2 PPI,MC4R antag cAMP,TLR4-MyD88 BLA,U2OS cAMP counter,MC4R antag conf
CC(C)CN(C(=O)CN(C)CC(=O)Nc1ccc(Cl)c(C(F)(F)F)c1)c1c(N)n(CC(C)C)c(=O)[nH]c1=O,1.6,0.2,-10.1,5.9,10.8,x,x,x
COc1ccc(OC)c(NC(=O)CN2C(=O)C(=O)N(Cc3ccccc3)C2=O)c1,-1.2,-0.1,10.8,-13.5,3.0,x,x,x
CCC1(C)Cc2ccccc2-c2nc[nH]c(=O)c21 (stereo not drawn),0.9,1.0,-0.4,5.7,0.5,x,x,x
COC(=O)C1CCN(C(=O)c2cc3c(=O)n4cccc(C)c4nc3n2Cc2ccccc2)CC1,1.4,0.1,-2.6,-12.9,30.1*,x,-2.7,-2.2
O=C(COC(=O)c1cccc([N+](=O)[O-])c1)Nc1ccc(Cl)cn1,1.4,-1.1,-5.3,-0.3,-5.8,x,x,x
Cn1c(-c2cccc([N+](=O)[O-])c2)cnc1NCc1cccc([N+](=O)[O-])c1,1.8,0.2,3.6,1.3,16.4,4.8,x,x
N=C1/C(=C/c2cccn2-c2ccc([N+](=O)[O-])cc2)C(=O)N=C2SC=CN12,2.6,-2.3,-7.4,-1.5,-17.9,5.9,x,x
COc1ccc(CN2CCN(S(=O)(=O)c3ccc(NC(C)=O)cc3)CC2)c(OC)c1OC,0.5,1.4,-1.1,5.4,30.7*,-8.2,0.5,8.7
Cc1ccc(CNC(=O)CN(C(=O)C2(C)CC(=O)N=C3C=CC=CN32)c2ccc(F)cc2)cc1 (stereo not drawn),0.0,-1.4,1.9,-1.9,6.9,x,x,x
O=C(CCN1CCOCC1)c1ccc2c(c1)OCCO2,1.2,-0.6,-8.3,6.8,30.3*,8.6,6.8,23.5
CC(=O)c1c(O)c(C)c(O)c2c1OC1=CC(=O)/C(=C(/C)N)C(=O)C12C (stereo not drawn),x,0.7,0.0,-0.9,35.8*,x,4.7,26.4
CCOC(=O)C(C)(C)N(Cc1cccc(C)c1)S(=O)(=O)c1ccc(Cl)c([N+](=O)[O-])c1,17.2,0.8,-1.8,14.5,53.5*,1.5,26.2*,63.3*
O=C(COC(=O)c1cccs1)Nc1ccc(F)c(F)c1,-1.6,0.0,0.3,1.5,7.5,x,x,x
